ChEMBL document CHEMBL1151213, “Yucca schidigera bark: phenolic constituents and antioxidant activity” (J Nat Prod, 2004)

How the values were obtained:
Format in all cases: functional
[1] = Antioxidant activity against beta-carotene and linoleic acid assessed as inhibition of bleaching of beta-carotene at 120 mins by autooxidation assay; set-up: concentration or dose not given beside the values
Outline: (§1)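 Heat-induced oxidation of an aqueous emulsion of β-carotene, linoleic acid and Tween 20, held at 50 °C for 3 h. β-Carotene bleaching was followed by A470 at intervals. AA = [1 − (A0 − At)/(A00 − A0t)] × 100, taking absorbances with and without test sample at start and at time t. Run in triplicate; BHT served as positive control.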

[2] = Antioxidant activity against beta-carotene and linoleic acid assessed as inhibition of bleaching of beta-carotene at 60 mins by autooxidation assay; set-up: concentration or dose not given beside the values; outline: as §1
[3] = Antioxidant activity against ABTS radical assessed as TEAC units
Outline: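 ABTS radical cation solution diluted in PBS pH 7.4 to A734 0.70, equilibrated at 30 °C. Samples in methanol at 0.3, 0.5, 1, 1.5 and 2 mM; reaction started by adding diluted ABTS to sample. Percent inhibition of A734 versus methanol blank plotted against concentration, in triplicate. Value is Trolox concentration with the same capacity as 1 mM sample.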

| Structure (SMILES) | Activity [1] | Activity [2] | Activity [3] | inhibition [2] |
| --- | --- | --- | --- | --- |
| COc1c(O)cc(/C=C/c2cc(O)cc(O)c2)cc1O | 2.9% | 3.1% | 2.25 mM | – |
| O=C1Oc2cc(O)c3c(c2[C@]12c1c(O)cc(O)cc1O[C@@H]2c1ccc(O)cc1)O[C@H](c1ccc(O)cc1)[C@H](O)C3 | 51% | 24.4% | 1.79 mM | – |
| COc1c(O)cc(/C=C/c2cc(O)cc3c2[C@@]2(C(=O)O3)c3c(O)cc(O)cc3O[C@@H]2c2ccc(O)cc2)cc1O | 71.7% | 59.5% | 1.6 mM | – |
| Oc1ccc(/C=C/c2cc(O)cc(O)c2)cc1 | 45.9% | 24.9% | 1.9 mM | – |
| O=c1c(O)c(-c2ccc(O)c(O)c2)oc2cc(O)cc(O)c12 | – | – | 2.6 mM | – |
| O=C1Oc2cc(O)cc(/C=C/c3ccc(O)cc3)c2[C@]12c1c(O)cc(O)cc1O[C@@H]2c1ccc(O)cc1 | 72.1% | 76.3% | 1.09 mM | – |
| COc1c(O)cc(/C=C/c2cc(O)cc(O)c2)c2c1OC(=O)[C@@]21c2c(O)cc(O)cc2O[C@@H]1c1ccc(O)cc1 | 79.3% | 74.3% | 1.85 mM | – |
| O=C1[C@@H](c2ccc(O)cc2)Oc2cc(O)cc(O)c2[C@@]12c1c(O)cc(O)cc1[C@H](O)[C@H]2c1ccc(O)cc1 | 43.4% | 40.6% | 1.04 mM | – |
| O=C1Oc2cc(O)cc(/C=C/c3ccc(O)cc3)c2[C@@]12c1c(O)cc(O)cc1O[C@@H]2c1ccc(O)cc1 | 72.1% | 52.6% | 0.96 mM | – |
| COc1c(O)cc(/C=C/c2cc(O)cc3c2[C@]2(C(=O)O3)c3c(O)cc(O)cc3O[C@@H]2c2ccc(O)cc2)cc1O | 66.2% | – | 1.42 mM | 66.4% |
